Compound activity from PubChem BioAssay.
Hits are enriched below; roughly 1.9% of the tested compounds scored in any of these assays.
M5 PAM: human M5 muscarinic receptor positive allosteric modulators, primary screen, CHO-K1 cells, Fluo-8 calcium fluorescence. activation, % at 3 µM. Muscarinic acetylcholine receptor M5 (Homo sapiens), P08912. CHO-K1 hM5, ACh EC20 PAM; 0% = ACh EC20, 100% = ACh EC100. 360,000 tested, 0.3% active;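 active = activation above the run cutoff, the mean activation of all test compounds plus 3 SD, cut at about 18% in these data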
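Assay system: CHO-K1 hM5 cells. Also added: acetylcholine at EC20 concentration, added after compound. Dosing: 3 µM, single dose. Times: compound preincubation 140 s before EC20 acetylcholine addition. Signal: Fluo-8 calcium fluorescence. Measure: % activation relative to EC20 and EC100 ACh responses. Repeats: singlicate, one well per test compound.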
CHRM5 agonist: human M5 muscarinic receptor agonists, primary screen, CHO-K1 cells, Fluo-8 calcium fluorescence | CHO-K1 hM5 cells; 0% DMSO wells, 100% maximal acetylcholine response | activation, % at 3 µM | 360,000 tested, 0.19% active | AID 624037, 2012;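 active = activation above the run's mean over test compounds plus 3 SD, cut at about 23% in these data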;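 note: signal is peak over basal fluorescence ratio across the kinetic read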
M4 PAM: human M4 muscarinic receptor positive allosteric modulators, primary screen, CHO-K1 cells, Fluo-8 calcium fluorescence | CHO-K1 hM4/Gqi5, ACh EC20; 0% = ACh EC20, 100% = maximal ACh | activation, % at 3 µM | 360,000 tested, 0.4% active;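 active = activation above its plate's cutoff, the mean activation of sample wells plus 3 SD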
Target sequence (P08173 whole entry, looked up): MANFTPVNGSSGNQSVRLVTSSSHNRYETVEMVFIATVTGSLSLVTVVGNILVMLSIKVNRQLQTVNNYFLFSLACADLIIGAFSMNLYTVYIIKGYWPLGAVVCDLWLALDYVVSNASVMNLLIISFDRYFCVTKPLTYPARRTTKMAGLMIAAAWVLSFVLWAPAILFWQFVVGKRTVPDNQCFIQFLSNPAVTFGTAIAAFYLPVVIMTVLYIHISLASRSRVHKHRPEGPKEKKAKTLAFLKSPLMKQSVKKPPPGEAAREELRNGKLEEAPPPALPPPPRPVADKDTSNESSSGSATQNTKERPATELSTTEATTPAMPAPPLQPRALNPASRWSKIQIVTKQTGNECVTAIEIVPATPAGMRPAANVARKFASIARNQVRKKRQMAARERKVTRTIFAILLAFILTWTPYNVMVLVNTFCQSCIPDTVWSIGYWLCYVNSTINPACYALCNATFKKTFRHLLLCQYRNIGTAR
M4 ag: human M4 muscarinic receptor agonists, primary screen, CHO-K1 cells, Fluo-8 calcium fluorescence; Muscarinic acetylcholine receptor M4 (Homo sapiens), P08173; CHO-K1 hM4/Gqi5; vehicle 0%, full acetylcholine response 100%; activation, % at 3 µM; 360,000 tested, 0.14% active;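 active = activation above the run mean over all test wells plus 3 SD, cut at about 32% in these data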;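 note: peak over basal fluorescence ratio per well then scaled between controls; 0% = DMSO wells and 100% = acetylcholine at EC100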
M4 antag: human M4 muscarinic receptor antagonists, primary screen, CHO cells, Fluo-8 calcium fluorescence; Muscarinic acetylcholine receptor M4 (Homo sapiens), P08173; CHO-hM4 cells, ACh EC80; inhibition, % at 3 µM; 360,000 tested, 0.73% active; AID 624125, 2012;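 active = inhibition above its plate's cutoff, the mean inhibition of sample wells plus 3 SD, cut at about 27% in these data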;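 note: 0% = acetylcholine EC80 with DMSO and 100% = DMSO without agonist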
CHRM5 antagonist: human M5 muscarinic receptor antagonists, primary screen, CHO cells, Fluo-8 calcium fluorescence. 360,000 tested, 0.59% active. inhibition, % at 3 µM. CHO-hM5 cells, ACh EC80;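 active = inhibition above a per-plate cutoff, the mean of that plate's test compounds plus 3 SD, cut at about 27% in these data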;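 note: 0% = acetylcholine EC80 with DMSO and 100% = DMSO without agonist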
An asterisk follows results filed as active; ! = a repeat was not active.

Screening CC[C@H](C)[C@H]1CNC(=S)N1CC1CCN(CCCCc2ccccc2)CC1 returned M5 PAM -18.4, CHRM5 agonist -3.4, M4 PAM -15.1, M4 ag 0.8, M4 antag 37.3* and CHRM5 antagonist 20.2.
Screening CC(/C=N/NC(=O)Cn1nccc1C)=C\c1ccc(C(C)C)cc1 returned M5 PAM 1.1, CHRM5 agonist -3.0, M4 PAM -6.3, M4 ag -0.8, M4 antag 29.7* and CHRM5 antagonist -2.5.
COc1ccc(/C(O)=C2/C(=O)C(=O)N(CCCN3CCOCC3)C2c2ccc(OC)cc2)cc1 (stereo unspecified) was read as M5 PAM -10.6, CHRM5 agonist -5.5, M4 PAM -7.7, M4 ag 0.1, M4 antag 3.9 and CHRM5 antagonist 32.5*.
Screening Cc1nn(-c2ccccc2)c(C)c1C(=O)OCC(=O)Nc1ccccc1C(F)(F)F returned M5 PAM -4.8, CHRM5 agonist -2.7, M4 PAM 23.1*, M4 ag -2.9, M4 antag -1.5 and CHRM5 antagonist -3.0.
Screening CC[n+]1c(/C=C2\Sc3ccccc3N2C)ccc2cccc(C)c21 returned M5 PAM -13.7, CHRM5 agonist 3.1, M4 PAM -9.1, M4 ag 7.6, M4 antag 26.0 and CHRM5 antagonist 38.3*.
`COCc1cccc(C2=CC(=O)C[C@H](c3ccc(F)cc3)C2)c1` gave M5 PAM -12.2, CHRM5 agonist 0.4, M4 PAM -4.8, M4 ag 6.1, M4 antag 0.5 and CHRM5 antagonist 12.6.
`CC(C(=O)Nc1ccc2c(c1)OCCO2)N1Cc2ccccc2C1=O` (stereo unspecified) gave M5 PAM -6.0, CHRM5 agonist -4.6, M4 PAM 3.1, M4 ag 0.2, M4 antag -1.3 and CHRM5 antagonist 23.5.
For Cc1ccccc1C(=O)NC(NC(=S)Nc1ccc(S(N)(=O)=O)cc1)C(Cl)(Cl)Cl (stereo unspecified) the results were M5 PAM 1.6, CHRM5 agonist -0.4, M4 PAM 24.0*, M4 ag 2.1, M4 antag 3.6 and CHRM5 antagonist 11.3.
C[C@@H]1CN([C@H](C)CO)C(=O)CCCn2nncc2CO[C@H]1CN(C)Cc1ccccc1C(F)(F)F was read as M5 PAM 1.4, CHRM5 agonist 0.0, M4 PAM -3.2, M4 ag 0.8, M4 antag 7.3 and CHRM5 antagonist 7.8.
`CC1(C(=O)NCCc2ccccc2)Cc2c(-c3cccc(C(F)(F)F)c3)ccnc2O1` (stereo unspecified) gave M5 PAM 3.7, CHRM5 agonist -1.6, M4 PAM -1.4, M4 ag 0.1, M4 antag -4.1 and CHRM5 antagonist -4.7.
`COC(=O)c1ccc(CN2CCCC(CO)(Cc3ccccc3F)C2)cc1` (stereo unspecified) gave M5 PAM -0.1, CHRM5 agonist -12.1, M4 PAM -13.0, M4 ag 3.5, M4 antag 7.2 and CHRM5 antagonist -2.1.
For CCC(=O)N1CCN(c2nc3ccccc3s2)CC1 the results were M5 PAM -3.7, CHRM5 agonist 4.0, M4 PAM 4.2, M4 ag 3.6, M4 antag -3.5 and CHRM5 antagonist -0.6.
For Cc1cnc(C(=O)N(c2ccc(N3CCOCC3)cc2)C2C(=O)Nc3ccccc3N=C2c2ccc(F)cc2)cn1 (stereo unspecified) the results were M5 PAM -3.9, CHRM5 agonist 0.4, M4 PAM 1.7, M4 ag 1.4, M4 antag -21.2 and CHRM5 antagonist -1.4.
For CCN(CC)CCN1C(=O)c2ccccc2NC1c1ccc(F)cc1 (stereo unspecified) the results were M5 PAM 3.0, CHRM5 agonist -7.7, M4 PAM -6.8, M4 ag 0.4, M4 antag 2.5 and CHRM5 antagonist -8.0.
For COCCN(C(=O)CCl)C(C(=O)NC1CCCCC1)c1ccccc1C (stereo unspecified) the results were M5 PAM 0.9, CHRM5 agonist -2.8, M4 PAM -11.8, M4 ag -0.7, M4 antag 14.2 and CHRM5 antagonist -1.1.
Screening Cc1ccc([N+](=O)[O-])cc1NC(=O)Nc1cccc(F)c1 returned M5 PAM -16.8, CHRM5 agonist 9.8, M4 PAM -15.7, M4 ag 22.5, M4 antag 22.5 and CHRM5 antagonist 30.4*.
Screening COc1cc(C=Cc2nnc3c4ccccc4cnn23)cc(OC)c1OC returned M5 PAM -3.1, CHRM5 agonist 1.4, M4 PAM 3.7, M4 ag 2.0, M4 antag -1.5 and CHRM5 antagonist 1.3.
Screening COc1ccc(S(=O)(=O)N2CCCCCC2)cc1C(=O)NCc1ccco1 returned M5 PAM -3.3, CHRM5 agonist 0.3, M4 PAM -2.3, M4 ag 3.0, M4 antag -8.6 and CHRM5 antagonist 8.7.
O=C(COC(=O)c1cccc(F)c1)Nc1cccc(S(=O)(=O)N2CCCCC2)c1 was read as M5 PAM -9.1, CHRM5 agonist 4.4, M4 PAM -4.8, M4 ag 12.3, M4 antag -10.6 and CHRM5 antagonist 1.9.
Screening CCOc1cccc(-c2c(C(=O)N/N=C/c3cccs3)nnn2-c2nonc2N)c1 returned M5 PAM 27.8*, CHRM5 agonist 28.3*, M4 PAM 6.5, M4 ag 8.1, M4 antag -7.9 and CHRM5 antagonist -19.6.
Cc1ccnc(NS(=O)(=O)c2ccc(NC(=O)C34CC5CC(CC(C5)C3)C4)cc2)n1 was read as M5 PAM 28.4*, CHRM5 agonist -3.8, M4 PAM 3.5, M4 ag 0.5, M4 antag -15.7 and CHRM5 antagonist -0.1.
Screening CCn1cc([N+](=O)[O-])c(C(=O)N2CCCc3ccccc32)n1 returned M5 PAM 2.0, CHRM5 agonist -3.9, M4 PAM 22.0*, M4 ag 1.4, M4 antag 4.0 and CHRM5 antagonist 1.2.
Screening O=C(NCc1ccco1)c1ccc2c(c1)C(=O)N(C1CCCCC1)C2=O returned M5 PAM 2.0, CHRM5 agonist 3.1, M4 PAM 32.1*, M4 ag 0.4, M4 antag 14.2 and CHRM5 antagonist -1.8.
CC[C@H](C)[C@H]1CNC(=S)N1CC1CCN(CCCC2CCCC2)CC1 was read as M5 PAM -17.5, CHRM5 agonist -3.0, M4 PAM -14.3, M4 ag 2.5, M4 antag 26.6* and CHRM5 antagonist 16.0.
`COc1ccccc1NC(=O)C1CCCN(c2nc(C)cc(C)n2)C1` (stereo unspecified) gave M5 PAM -7.0, CHRM5 agonist -4.4, M4 PAM 17.2*, M4 ag -0.6, M4 antag -3.5 and CHRM5 antagonist 7.7.
